Legend:
[1] = Displacement of [3H]-(+)-MK-801 from NMDA PCP binding site in pig brain cortex membrane at 1 uM incubated for 120 mins by scintillation counting method relative to control; assay type: cell membranes
[2] = target: T1, Sigma intracellular receptor 2 (Rattus norvegicus) (UniProt Q5U3Y7); assay: Displacement of [3H]-Di-o-tolylguanidine from sigma-2 receptor in rat liver membranes after 120 mins by scintillation counting method relative to control; assay type: cell membranes; set-up: concentration or dose not given beside the values
T1 sequence (whole entry): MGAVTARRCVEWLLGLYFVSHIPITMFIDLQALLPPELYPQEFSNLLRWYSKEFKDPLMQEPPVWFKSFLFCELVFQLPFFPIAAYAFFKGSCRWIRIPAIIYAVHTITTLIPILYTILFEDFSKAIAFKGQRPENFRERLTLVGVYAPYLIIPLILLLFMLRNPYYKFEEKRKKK

[3] = target: Glutamate receptor ionotropic, NMDA 2B (Homo sapiens) (UniProt Q13224); assay: Displacement of [3H]ifenprodil from human GluN2B expressed in mouse L(tk-) cell membranes at 1 uM incubated for 120 mins by scintillation counting method relative to control
How it was run: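 Competition binding with [³H]ifenprodil on membranes of mouse fibroblast L(tk-) cells stably transfected with dexamethasone-inducible vectors for human GluN1a and human GluN2B; inhibition (%) of radioligand binding recorded at 1 μM test compound.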

[4] = target: Sigma non-opioid intracellular receptor 1 (Cavia porcellus) (UniProt Q60492); assay: Displacement of [3H]-(+)pentazocine from sigma-1 receptor in guinea pig brain membranes after 120 mins by scintillation counting method relative to control; assay type: cell membranes; set-up: concentration or dose not given beside the values
[5] = target: T2, Sigma non-opioid intracellular receptor 1 (Cavia porcellus, UniProt Q60492); assay: Displacement of [3H]-(+)pentazocine from sigma-1 receptor in guinea pig brain membranes after 120 mins by scintillation counting method; assay type: cell membranes
[6] = target: T3, Sigma intracellular receptor 2 (Rattus norvegicus, UniProt Q5U3Y7); assay: Displacement of [3H]-Di-o-tolylguanidine from sigma-2 receptor in rat liver membranes after 120 mins by scintillation counting method; assay type: cell membranes
T3 sequence (Q5U3Y7 whole entry): T1 sequence (whole entry)

[7] = target: T3, Sigma intracellular receptor 2; assay: Displacement of [3H]-Di-o-tolylguanidine from sigma-2 receptor in rat liver membranes after 180 mins by scintillation counting method; assay type: cell membranes
[8] = target: T2, Sigma non-opioid intracellular receptor 1; assay: Displacement of [3H]-(+)pentazocine from sigma-1 receptor in guinea pig brain membranes after 180 mins by scintillation counting method; assay type: cell membranes
[9] = organism: Cavia porcellus; assay: Displacement of [3H]-(+)-MK-801 from NMDA PCP binding site in pig brain cortex membrane at 1 uM incubated for 150 mins by scintillation counting method relative to control; assay type: cell membranes
[10] = target: Glutamate receptor ionotropic, NMDA 2B (Homo sapiens, UniProt Q05586+Q13224); assay: Displacement of [3H]ifenprodil from human GluN2B expressed in mouse L(tk-) cell membranes co-expressing GluN1a incubated for 120 mins by scintillation counting method
Glutamate receptor ionotropic, NMDA 2B, sequence (Q13224 whole entry, one chain of several): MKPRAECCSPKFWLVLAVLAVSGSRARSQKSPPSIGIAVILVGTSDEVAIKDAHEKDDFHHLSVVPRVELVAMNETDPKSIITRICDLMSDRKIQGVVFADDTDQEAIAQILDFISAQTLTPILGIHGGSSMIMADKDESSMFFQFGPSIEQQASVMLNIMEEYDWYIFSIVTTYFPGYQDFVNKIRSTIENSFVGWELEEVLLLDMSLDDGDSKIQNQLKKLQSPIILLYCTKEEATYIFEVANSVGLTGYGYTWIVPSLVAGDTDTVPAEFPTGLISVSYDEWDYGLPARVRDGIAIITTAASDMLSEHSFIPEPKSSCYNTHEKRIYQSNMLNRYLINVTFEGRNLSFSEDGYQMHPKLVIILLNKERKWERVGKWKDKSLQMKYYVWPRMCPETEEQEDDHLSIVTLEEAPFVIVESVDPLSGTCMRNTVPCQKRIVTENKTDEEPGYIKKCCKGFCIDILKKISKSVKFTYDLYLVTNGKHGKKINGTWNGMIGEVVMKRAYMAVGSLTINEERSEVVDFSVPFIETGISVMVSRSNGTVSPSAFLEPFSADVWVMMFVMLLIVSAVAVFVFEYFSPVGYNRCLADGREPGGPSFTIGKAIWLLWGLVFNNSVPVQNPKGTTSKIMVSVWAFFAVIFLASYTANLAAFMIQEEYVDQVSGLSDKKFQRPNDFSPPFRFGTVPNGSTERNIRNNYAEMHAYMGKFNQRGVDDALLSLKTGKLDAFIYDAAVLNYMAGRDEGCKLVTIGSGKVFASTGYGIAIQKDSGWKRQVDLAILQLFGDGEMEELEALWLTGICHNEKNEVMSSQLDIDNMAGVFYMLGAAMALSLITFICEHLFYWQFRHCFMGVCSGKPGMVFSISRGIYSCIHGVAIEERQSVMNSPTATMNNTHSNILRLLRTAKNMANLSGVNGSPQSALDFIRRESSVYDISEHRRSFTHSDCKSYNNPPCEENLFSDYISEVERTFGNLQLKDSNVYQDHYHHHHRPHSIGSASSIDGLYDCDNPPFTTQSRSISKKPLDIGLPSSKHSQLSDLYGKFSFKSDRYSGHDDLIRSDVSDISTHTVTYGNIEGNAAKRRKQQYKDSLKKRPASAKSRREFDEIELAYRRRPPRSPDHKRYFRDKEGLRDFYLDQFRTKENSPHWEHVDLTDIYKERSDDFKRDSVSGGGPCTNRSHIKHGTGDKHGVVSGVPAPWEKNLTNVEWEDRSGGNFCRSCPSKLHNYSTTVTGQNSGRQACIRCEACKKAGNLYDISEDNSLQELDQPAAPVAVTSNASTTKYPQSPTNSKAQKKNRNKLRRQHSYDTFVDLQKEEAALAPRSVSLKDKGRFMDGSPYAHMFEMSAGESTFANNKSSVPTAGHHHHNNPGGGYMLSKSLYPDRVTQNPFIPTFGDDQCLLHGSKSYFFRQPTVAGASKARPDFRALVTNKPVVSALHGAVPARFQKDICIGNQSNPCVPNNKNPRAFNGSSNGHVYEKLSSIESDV

Sigma non-opioid intracellular receptor 1 (Cavia porcellus), sequence (Q60492 whole entry): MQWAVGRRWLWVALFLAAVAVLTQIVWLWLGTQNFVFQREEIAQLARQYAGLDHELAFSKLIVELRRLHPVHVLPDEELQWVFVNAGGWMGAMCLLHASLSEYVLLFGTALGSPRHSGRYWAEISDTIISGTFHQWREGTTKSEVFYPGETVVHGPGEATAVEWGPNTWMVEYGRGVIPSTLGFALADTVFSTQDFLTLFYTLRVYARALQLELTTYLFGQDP
T2 sequence (Q60492 whole entry): as above
Glutamate receptor ionotropic, NMDA 2B (Homo sapiens), sequence (Q13224 27-1484 limits assumed): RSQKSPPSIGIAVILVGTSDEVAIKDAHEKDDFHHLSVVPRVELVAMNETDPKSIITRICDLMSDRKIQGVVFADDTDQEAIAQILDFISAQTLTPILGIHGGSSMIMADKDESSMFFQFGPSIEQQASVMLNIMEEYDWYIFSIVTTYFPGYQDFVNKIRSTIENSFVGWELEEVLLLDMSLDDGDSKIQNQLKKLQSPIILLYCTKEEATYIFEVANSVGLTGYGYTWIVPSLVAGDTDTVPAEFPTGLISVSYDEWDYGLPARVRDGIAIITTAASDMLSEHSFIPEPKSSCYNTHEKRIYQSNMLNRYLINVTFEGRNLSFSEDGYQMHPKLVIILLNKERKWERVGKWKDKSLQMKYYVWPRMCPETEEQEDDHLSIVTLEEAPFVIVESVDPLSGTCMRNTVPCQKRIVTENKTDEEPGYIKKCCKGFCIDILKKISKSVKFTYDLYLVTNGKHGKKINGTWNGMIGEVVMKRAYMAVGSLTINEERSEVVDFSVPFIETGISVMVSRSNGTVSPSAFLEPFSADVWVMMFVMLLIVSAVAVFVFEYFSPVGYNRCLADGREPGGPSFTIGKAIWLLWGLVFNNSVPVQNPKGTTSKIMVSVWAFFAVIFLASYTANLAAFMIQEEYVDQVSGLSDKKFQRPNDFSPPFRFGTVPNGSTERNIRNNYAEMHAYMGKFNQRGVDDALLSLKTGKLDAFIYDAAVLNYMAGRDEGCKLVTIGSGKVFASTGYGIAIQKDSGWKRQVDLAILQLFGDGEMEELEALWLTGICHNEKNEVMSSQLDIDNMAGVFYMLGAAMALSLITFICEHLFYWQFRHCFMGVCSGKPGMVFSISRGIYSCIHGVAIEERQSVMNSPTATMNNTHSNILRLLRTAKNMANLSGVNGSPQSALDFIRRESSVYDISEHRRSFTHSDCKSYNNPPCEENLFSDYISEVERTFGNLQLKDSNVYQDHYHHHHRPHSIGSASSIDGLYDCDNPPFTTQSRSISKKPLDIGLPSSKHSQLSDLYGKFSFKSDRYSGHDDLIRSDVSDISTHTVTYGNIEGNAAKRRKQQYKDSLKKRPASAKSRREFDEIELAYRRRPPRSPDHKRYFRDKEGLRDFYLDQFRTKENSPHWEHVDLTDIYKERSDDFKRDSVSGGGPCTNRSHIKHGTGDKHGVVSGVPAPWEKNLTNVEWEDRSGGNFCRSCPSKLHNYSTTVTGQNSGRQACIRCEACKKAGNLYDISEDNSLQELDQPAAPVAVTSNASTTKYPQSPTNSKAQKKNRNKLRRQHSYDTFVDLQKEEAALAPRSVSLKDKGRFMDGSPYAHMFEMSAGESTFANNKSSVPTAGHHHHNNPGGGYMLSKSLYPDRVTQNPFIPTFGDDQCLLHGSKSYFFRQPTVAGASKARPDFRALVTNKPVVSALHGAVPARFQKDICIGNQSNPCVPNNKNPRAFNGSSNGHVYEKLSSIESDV

SMILES	inhibition [1] [%]	inhibition [2] [%]	inhibition [3] [%]	inhibition [4] [%]	Ki [5] [nM]	Ki [6] [nM]	Ki [7] [nM]	Ki [8] [nM]	inhibition [9] [%]	Ki [10] [nM]
COc1ccc2c(c1)CCN(CCC#Cc1nccs1)CC2O (centres undefined)	0	0	0	0	–	–	–	–	–	–
COc1ccc2c(c1)CCN(CCC#Cc1ccccc1)CC2O (centres undefined)	15	15	18	–	565	–	–	–	–	–
COc1ccc2c(c1)CCN(CCC#Cc1cccc(OCCF)c1)CC2O (centres undefined)	0	23	3	9	–	–	–	–	–	–
COc1ccc2c(c1)CCN(CCC#Cc1ccc(OCCF)cc1)CC2O (centres undefined)	0	12	3	–	701	–	–	–	–	–
COc1ccc2c(c1)CCN(CCCCc1ccccc1OCCF)CC2O (centres undefined)	0	–	19	–	715	593	–	–	–	–
COc1ccc2c(c1)CCN(CCCCc1ccccc1)CC2O (centres undefined)	–	–	–	–	–	–	96	211	25	–
COc1ccc2c(c1)CCN(CCC#Cc1cccs1)CC2O (centres undefined)	0	20	13	21	–	–	–	–	–	–
COc1ccc2c(c1)CCN(CCCCc1cn(CCF)nn1)CC2O (centres undefined)	0	0	0	28	–	–	–	–	–	–
COc1ccc2c(c1)CCN(CCC#Cc1cccnc1)CC2O (centres undefined)	0	9	1	5	–	–	–	–	–	–
Oc1ccc2c(c1)CCN(CCCCc1ccc(OCCF)cc1)CC2O (centres undefined)	0	–	–	–	705	79	–	–	–	193
COc1ccc2c(c1)CCN(CCC#Cc1ccccc1OCCF)CC2O (centres undefined)	4	22	4	31	–	–	–	–	–	–
COc1ccc2c(c1)CCN(CCCCc1cccs1)CC2O (centres undefined)	0	–	20	–	340	562	–	–	–	–
COc1ccc2c(c1)CCN(CCCC#Cc1ccccc1)CC2O (centres undefined)	9	–	–	–	164	878	–	–	–	460
COc1ccc2c(c1)CCN(CCCCc1cccnc1)CC2O (centres undefined)	0	–	0	–	274	397	–	–	–	–
OC1CN(CCC#Cc2ccc(OCCF)cc2)CCc2cc(OCc3ccccc3)ccc21 (centres undefined)	0	12	0	0	–	–	–	–	–	–

Reference: ChEMBL document CHEMBL4346734, “Modification of the 4-phenylbutyl side chain of potent 3-benzazepine-based GluN2B receptor antagonists” (Bioorg Med Chem, 2019)
